Assay results taken from ChEMBL document CHEMBL2346497, “Synthesis of novel cognition enhancers with pyrazolo[5,1-c][1,2,4]benzotriazine core acting at γ-aminobutyric acid type A (GABA(A)) receptor” (Bioorg Med Chem, 2013).
Calls of active or inactive are those of the source. No cut-off for these calls is given here.

Legend:
[1] = Displacement of [3H]Ro15-1788 from GABA-A receptor benzodiazepine binding site in bovine cerebral cortex membranes after 1 hr; format: cell membranes, Bos taurus, Membrane
Rattus norvegicus [2] = test: Procognitive effect in Harlan Wistar rat assessed as exploring time of familiar rat during social investigatory behaviour at 1 mg/kg, po administered 30 mins prior to testing measured for 5 mins by social learning test (reference value: 27.6 secs); format: functional
[3] = target: T1, Gamma-aminobutyric acid receptor subunit alpha-5 (Homo sapiens, UniProt P18507+P31644+P47870); test: Displacement of [3H]Ro15-1788 from recombinant GABA-A alpha5beta2gamma2 receptor benzodiazepine binding site (unknown origin) after 1 hr
T1 sequence (P31644 whole entry): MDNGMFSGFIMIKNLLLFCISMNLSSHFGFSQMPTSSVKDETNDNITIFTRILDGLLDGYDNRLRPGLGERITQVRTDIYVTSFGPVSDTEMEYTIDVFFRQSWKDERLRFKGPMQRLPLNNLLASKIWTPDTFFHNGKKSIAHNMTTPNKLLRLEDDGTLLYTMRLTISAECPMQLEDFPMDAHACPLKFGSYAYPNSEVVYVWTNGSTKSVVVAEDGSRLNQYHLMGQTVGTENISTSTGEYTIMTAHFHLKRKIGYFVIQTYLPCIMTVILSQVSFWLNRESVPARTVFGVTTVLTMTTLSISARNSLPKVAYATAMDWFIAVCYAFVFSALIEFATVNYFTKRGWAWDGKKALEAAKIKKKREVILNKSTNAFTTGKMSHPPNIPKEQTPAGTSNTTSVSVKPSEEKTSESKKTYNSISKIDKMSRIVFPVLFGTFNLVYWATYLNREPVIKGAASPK

Rattus norvegicus [4] = test: Procognitive effect in Harlan Wistar rat assessed as exploring time of familiar rat during social investigatory behaviour at 0.3 mg/kg, po administered 30 mins prior to testing measured for 5 mins by social learning test (reference value: 27.6 secs); format: functional
[5] = target: GABA A receptor alpha-2/beta-2/gamma-2 (Homo sapiens) (UniProt P47870+P18507+P47869); test: Displacement of [3H]Ro15-1788 from recombinant GABA-A alpha2beta2gamma2 receptor benzodiazepine binding site (unknown origin) at 10 uM after 1 hr relative to control; format: protein-complex assay
Outline: (§1)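 Membranes came from clonal mammalian cell lines expressing α1β2γ2, α2β2γ2 or α5β3γ2 receptors, grown in MEM/EBSS with 10% FCS at 37 °C. Membranes were resuspended in 10 mM potassium phosphate, pH 7.4, with 100 mM KCl. Assays used 1–2 nM [3H]Ro15-1788 and test compound from 10^-9 to 10^-5 M, at least six concentrations. Diazepam at 10^-5 M defined nonspecific binding. Incubation ran 1 h at 4 °C. Single-point % inhibition was measured at 10 µM, and Ki by curve fitting; n = 5, in duplicate.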

Mus musculus [6] = test: Anticonvulsant activity in CD1 albino mouse assessed as protection against pentylenetetrazole-induced convulsions at 1 mg/kg, po administered 30 mins prior to pentylenetetrazole challenge measured over 30 mins (reference value: 7.1%); format: functional
Mus musculus [7] = test: Neurotoxicity in CD1 albino mouse assessed as decrease in number of falls from rotating rod at 10 mg/kg, po by rota-rod test relative to control; format: toxicity, organism-based; parameters: dose 10 mg/kg, route oral; conditions: in vivo, TDE = time-dependent effect
Outline: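 Motor coordination was tested on a rota-rod turning at 24 rpm in male CD-1 mice dosed po in 1% CMC. Falls within 30 s were counted at a pretest and at 15, 30, 45 and 60 min after dosing. Each value is the mean of five mice, compared with CMC-treated controls.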

Mus musculus [8] = test: Antiamnesic activity in CD1 albino mouse assessed as reversal of scopolamine-induced amnesia at 0.1 mg/kg, po administered 30 mins prior to scopolamine challenge measured after 24 hrs by passive avoidance test; format: functional, organism-based; parameters: dose 0.1 mg/kg
Outline: (§2)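 Step-through passive avoidance in male CD-1 mice (22–24 g). Test drugs were given po, suspended in 1% carboxymethylcellulose at 10 ml/kg, 30 min before the training session. For the antiamnesic arm, scopolamine 1.5 mg/kg was injected immediately after punishment. Retention latency was compared with CMC-treated controls, n = 10–12 mice per group.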

Rattus norvegicus [9] = test: Procognitive effect in Harlan Wistar rat assessed as decrease in exploring time of unfamiliar rat during social investigatory behaviour at 0.3 to 10 mg/kg, po administered 30 mins prior to testing measured for 5 mins by social learning test relative to control; format: functional, organism-based
Mus musculus [10] = test: Anxiolytic activity in CD1 albino mouse assessed as increase in time spent in illuminated side at 1 mg/kg, po administered 30 mins prior to testing measured for 5 mins by light-dark box test; format: functional, organism-based; parameters: dose 1 mg/kg
Outline: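 Light/dark box: two equal acrylic compartments, one lit by a 60 W lamp, joined by a floor-level opening. Male CD-1 mice were dosed po in 1% CMC 30 min before the test, then placed in the centre of the lit side facing away from the dark side. Over 5 min, transfers and time in the light side were recorded, n = 8 mice per group.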

Rattus norvegicus [11] = test: Procognitive effect in Harlan Wistar rat assessed as exploring time of familiar rat during social investigatory behaviour at 10 mg/kg, po administered 30 mins prior to testing measured for 5 mins by social learning test (reference value: 27.6 secs); format: functional
[12] = target: T2, GABA-A receptor; alpha-1/beta-2/gamma-2 (Homo sapiens, UniProt P14867+P18507+P47870); test: Displacement of [3H]Ro15-1788 from recombinant GABA-A alpha1beta2gamma2 receptor benzodiazepine binding site (unknown origin) after 1 hr; format: protein-complex assay; outline: as §1
T2 sequence (P14867 whole entry): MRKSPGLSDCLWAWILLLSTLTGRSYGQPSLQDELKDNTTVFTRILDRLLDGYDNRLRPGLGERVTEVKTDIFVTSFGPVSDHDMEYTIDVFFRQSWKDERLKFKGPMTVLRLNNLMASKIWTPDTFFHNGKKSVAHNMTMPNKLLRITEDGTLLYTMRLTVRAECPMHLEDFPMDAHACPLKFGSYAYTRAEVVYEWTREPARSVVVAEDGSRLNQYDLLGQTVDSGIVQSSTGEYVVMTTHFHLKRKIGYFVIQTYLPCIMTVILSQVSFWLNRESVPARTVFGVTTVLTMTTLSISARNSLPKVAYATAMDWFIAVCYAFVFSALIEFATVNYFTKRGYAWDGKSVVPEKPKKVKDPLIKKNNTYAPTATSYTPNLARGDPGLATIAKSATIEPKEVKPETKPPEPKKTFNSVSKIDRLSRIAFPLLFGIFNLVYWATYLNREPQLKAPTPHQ
T2 sequence (P47870 whole entry): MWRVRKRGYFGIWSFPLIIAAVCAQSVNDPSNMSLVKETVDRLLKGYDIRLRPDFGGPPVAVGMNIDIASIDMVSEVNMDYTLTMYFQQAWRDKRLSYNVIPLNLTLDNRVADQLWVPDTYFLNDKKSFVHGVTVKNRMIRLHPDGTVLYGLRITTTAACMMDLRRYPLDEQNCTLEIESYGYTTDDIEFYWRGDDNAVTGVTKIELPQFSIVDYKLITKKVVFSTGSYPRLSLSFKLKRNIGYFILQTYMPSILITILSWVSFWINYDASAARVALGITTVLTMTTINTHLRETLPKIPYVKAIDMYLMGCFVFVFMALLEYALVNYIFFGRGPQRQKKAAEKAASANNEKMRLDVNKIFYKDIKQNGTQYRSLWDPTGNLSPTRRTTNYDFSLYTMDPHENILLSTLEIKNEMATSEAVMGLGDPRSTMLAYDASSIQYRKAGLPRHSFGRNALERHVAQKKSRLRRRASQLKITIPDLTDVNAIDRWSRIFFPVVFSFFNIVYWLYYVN
T2 sequence (P18507 whole entry): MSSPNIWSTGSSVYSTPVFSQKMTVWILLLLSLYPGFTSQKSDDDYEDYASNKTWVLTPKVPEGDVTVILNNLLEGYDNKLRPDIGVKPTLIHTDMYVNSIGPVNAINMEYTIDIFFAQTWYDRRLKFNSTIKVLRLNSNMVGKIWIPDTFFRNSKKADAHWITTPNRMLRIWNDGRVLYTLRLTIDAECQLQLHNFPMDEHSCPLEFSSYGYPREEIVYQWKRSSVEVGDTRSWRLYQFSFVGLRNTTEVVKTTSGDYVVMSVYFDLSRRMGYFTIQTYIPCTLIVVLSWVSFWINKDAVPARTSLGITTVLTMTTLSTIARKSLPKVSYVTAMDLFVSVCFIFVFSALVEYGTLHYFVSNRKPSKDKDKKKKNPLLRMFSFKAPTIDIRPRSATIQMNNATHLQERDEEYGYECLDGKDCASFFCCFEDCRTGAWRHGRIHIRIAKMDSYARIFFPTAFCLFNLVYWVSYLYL

Mus musculus [13] = test: Cognitive enhancing effect in CD1 albino mouse assessed as increase in retention latency at 0.1 to 10 mg/kg, po administered 30 mins prior to testing measured after 24 hrs by passive avoidance test relative to control; format: functional, organism-based; outline: as §2

Ki [1]: 0.33 nM | Ki [3]: 24.9 nM | inhibition [5]: 37% | Ki [12]: 0.45 nM
SMILES: [O-][n+]1nc2c(I)cnn2c2cc(NCc3cccnc3)ccc21
Time (Rattus norvegicus [2]): 43.7 s | Time (Rattus norvegicus [4]): 29.4 s | Activity (Mus musculus [6]): 0% | Activity (Mus musculus [7]): tde | Activity (Mus musculus [8]): Active | Activity (Rattus norvegicus [9]): inactive | Activity (Mus musculus [10]): inactive | Time (Rattus norvegicus [11]): 42.5 s | Activity (Mus musculus [13]): Active
